Screening data from PubChem BioAssay.
MC4R antag cAMP: human MC4R antagonism in cAMP assay; P32245; MC4R-expressing cells, MTII-stimulated cAMP, LANCE TR-FRET; inhibition, % at 6.5 µM; 360,000 tested, 0.48% active; AID 540295;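 active = inhibition above its plate's cutoff, the mean of tested wells on that plate plus 3 SD, cut at about 29% in these data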;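 note: 0% = Melanotan II alone and 100% = Melanotan II plus saturating MCL0020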
Target sequence (P32245 whole entry, looked up): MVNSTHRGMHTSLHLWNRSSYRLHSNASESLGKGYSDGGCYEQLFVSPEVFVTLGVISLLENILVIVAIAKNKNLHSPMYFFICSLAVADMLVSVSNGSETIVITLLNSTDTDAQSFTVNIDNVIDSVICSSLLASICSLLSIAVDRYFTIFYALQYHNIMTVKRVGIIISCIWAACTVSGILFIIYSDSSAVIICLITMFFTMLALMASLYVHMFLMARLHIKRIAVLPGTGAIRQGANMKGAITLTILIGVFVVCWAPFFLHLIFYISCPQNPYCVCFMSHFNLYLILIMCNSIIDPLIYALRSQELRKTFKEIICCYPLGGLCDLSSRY
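System: U2OS cells stably expressing human melanocortin 4 receptor (MC4R). Reagent: Melanotan II challenge after compound preincubation. Doses: 6.5 µM. Times: 30-min compound, 1-h challenge, 1-h detection, room temperature. Measured by: TR-FRET with Eu-cAMP and labeled anti-cAMP, 671 nm. Replicates: singlicate.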
Exocytosis inh: blocks lytic granule exocytosis. inhibition, % at 10 µM. 360,000 tested, 0.66% active. TALL-104 LAMP-1 surface exposure, flow cytometry; cells stimulated with thapsigargin and PMA;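 active = inhibition above about 55%, limit read from the data; inconclusive = no clear call, values can overlap the other calls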
Myeloid diff MLP: myeloid differentiation induction; 360,000 tested, 1% active; calls only at 10 µM; ER-HoxA9 myeloid progenitors, lysozyme-GFP differentiation, flow cytometry; AID 624256;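 active = normalized GFP-positive differentiation at or above the plate's own cutoff, the solvent-only control mean plus 3 SD; inconclusive = no clear call, values can overlap the other calls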;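 note: cells exposed to compound for four days before flow analysis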
EBI2 antag: blocks human EBI2 receptor beta-arrestin signaling | 360,000 tested, 0.81% active | EBI2 beta-arrestin recruitment, luminescence, 7a,25-OHC stimulated | inhibition, % at 5 µM | P32249; in the data active = inhibition above about 38%;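 note: enzyme fragment complementation signal reports receptor beta-arrestin coupling in cells; 0% = agonist plus DMSO wells and 100% = wells without agonist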
MC4R ag barr: agonists of human melanocortin 4 receptor (MC4R) beta-arrestin; P32245; U2OS MC4R beta-arrestin complementation, luminescence; percent of melanotan II response, DMSO zero; activation, % at 8.9 µM; 360,000 tested, 0.98% active;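 active = activation above a per-plate cutoff, the mean activation of sample wells on that plate plus 3 SD, cut at about 8% in these data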
An asterisk follows results filed as active; i = inactive; ? = inconclusive; / = not tested or not shown; + = active, no number. An excerpt weighted towards active compounds, which were near 3.7% of everything screened.

SMILES	MC4R antag cAMP	Exocytosis inh	Myeloid diff MLP	EBI2 antag	MC4R ag barr
CCN(CC)c1ccc(/C=C2\SC(N)=NC2=O)cc1	-5.5	-7.4	+	-2.5	-1.2
O=C1C(O)CC2c3ccccc3CC3(CCCC3)N12 (stereo not drawn)	10.3	-1.1	+	5.7	0.0
Cc1nc(C)c(-c2nnc(-c3ccc(C(C)(C)C)cc3)o2)cc1C(=O)NN	12.5	-2.0	+	6.8	1.4
Nc1ncnc2c1ncn2[C@@H]1O[C@H](C(=O)N[C@H]2c3ccccc3C[C@H]2O)[C@@H](O)[C@H]1O	/	12.0	i	-8.3	/
O=C(/C=C/c1cccs1)c1ccc(NC(=O)c2cccc(Br)c2)cc1	8.2	4.6	i	58.4*	3.3
OC(CN1CCN(c2cccc(Cl)c2)CC1)c1ccccc1 (stereo not drawn)	4.1	-11.8	i	0.4	1.0
Oc1ccc(/C=N/Nc2nc(-c3ccc(Cl)cc3)cc(C(F)(F)F)n2)cc1	5.8	5.9	i	11.4	13.8*
CSc1cccc(NC(=O)C(=O)NCc2ccccc2)c1	-3.9	-9.7	i	-3.2	8.7*
O=C(CN1C(=O)NC2(CCCC2)C1=O)Nc1cc(S(=O)(=O)N2CCCCC2)ccc1Cl	12.9	-3.5	i	-11.3	-1.7
COc1cc(-c2ccc3sc(-c4ccsc4)c(C#CCO)c3c2)cc(OC)c1OC	22.5	-1.4	i	-1.9	1.7
COc1ccc(N2CCN(C(=O)C3Cc4ccccc4CN3C(=O)c3ccccc3)CC2)cc1 (stereo not drawn)	2.8	-1.5	+	4.7	-0.1
CCN(CC)c1nc(N)c2c(N)n(-c3ccccc3C)c(=S)c(C#N)c2c1C#N	-1.5	-1.2	+	11.2	-0.3
O=C1CCCCC1C(Nc1ccc(Cl)cc1)c1ccccc1 (stereo not drawn)	1.9	4.3	i	1.1	8.9*
Cc1cc(C(F)(F)F)c(C#N)c(SCC(=O)Nc2nc3cc(Br)ccc3s2)n1	-2.8	2.9	+	-4.2	-3.3
O=C(Nc1ccccc1C(=O)NC1CC1)c1ccccc1F	3.2	0.0	i	3.4	0.4
N#Cc1ccc(-c2ccc(OCC(=O)NCCc3ccccc3)cc2)cc1	1.7	-2.9	i	26.2	9.1*
CC(C)[C@@H]1CN=C(N)N1C[C@@H]1CCCN1C[C@H](C)N1C[C@@H](Cc2ccccc2)N(CCc2ccc(Cl)c(Cl)c2)C1=N	11.9	2.1	i	-10.6	5.0
COc1ccc2sc(-c3ccccc3OC)c(C#Cc3cncn3C)c2c1	11.9	7.2	i	6.2	8.6*
CCN(CC)c1nc(N)c2c(N)nc3c(c2c1C#N)CC(c1ccccc1)O3 (stereo not drawn)	22.3	-5.9	i	6.7	1.8
CCOc1ccc(NS(=O)(=O)c2ccc(OCC)c3ncccc23)cc1	-4.3	-2.1	+	2.8	2.5
CCCCCC(NC(=O)C1CCN(C(=O)[C@@H](NS(=O)(=O)c2ccc(C)cc2)C(C)C)CC1)C(=O)O (stereo partly drawn)	6.3	-0.8	i	3.6	1.7
CNc1ccc(Br)cc(C(=O)/C=C/c2ccc(Cl)cc2Cl)c1=O	-1.9	100.1*	i	18.4	-1.9
COc1cccc2sc(N(CCCN(C)C)C(=O)c3ccc(S(=O)(=O)N4CCc5ccccc5C4)cc3)nc12	-4.2	26.6	i	-2.2	9.0*
COc1ccc(N(CC(=O)NC2CCCCCC2)S(=O)(=O)c2ccc(C)cc2)cc1OC	11.3	-0.4	i	-9.1	-3.0
Cc1cc(C)c(O)c(-c2cc(C(=O)NCCc3ccc(S(N)(=O)=O)cc3)[nH]n2)c1	3.6	63.2*	i	22.4	-1.4
SMILES	MC4R antag cAMP	Exocytosis inh	Myeloid diff MLP	EBI2 antag	MC4R ag barr
CC(C)N(C(=O)[C@H]1CC(CC(=O)NC(C)(C)C)C(=O)N2CCc3c([nH]c4ccccc34)[C@]12C)C(C)C (stereo partly drawn)	-7.2	-0.6	i	1.9	1.4
COCCNC(=O)CCC1CCN(Cc2ccc(-c3ccccc3)cc2)CC1	2.5	16.3	i	1.8	-0.3
CCOC(=O)CC1C(=O)NCCN1c1nc2ccc(C)cn2c(=O)c1/C=C1\SC(=S)N(CC(C)C)C1=O (stereo not drawn)	21.0	0.0	+	19.2	0.0
Cc1ccc(Oc2cnc3ccccc3n2)cc1	1.2	2.2	i	-15.7	-1.8
CC1CN(CCOc2cccc(Oc3ccccc3)c2)CC(C)O1 (stereo not drawn)	15.2	16.4	i	-4.7	2.9
Cc1c(CCC(=O)O)c(=O)oc2cc3occ(-c4ccc(Br)cc4)c3cc12	20.7	-12.3	+	-12.9	-0.1
CCN(CC)S(=O)(=O)c1ccc2oc(C(=O)NCc3ccc(F)cc3)c(C)c2c1	3.4	9.7	i	49.6*	-1.5
CC(C)NC(=O)NC(=O)CSc1nnc(COc2ccccc2F)n1C(C)C1CC2CCC1C2 (stereo not drawn)	21.1	-0.6	i	9.8	9.5*
Nc1ccc(-c2c3ccc(=O)cc-3oc3cc(O)ccc23)cc1C(=O)O	-14.3	-10.6	+	4.1	-4.6
Cc1ccc(CNS(=O)(=O)c2ccc(CN3C(=O)c4cccnc4C3=O)cc2)o1	14.5	-4.0	?	-3.5	1.1
Cc1nc(/N=C\c2ccc(N(C)C)cc2)sc1C	-1.3	6.7	+	-3.0	-0.7
CNC(=O)c1cc(C(=O)c2ccc(C(F)(F)F)cc2F)c[nH]1	-4.5	-5.2	i	0.0	-1.7
CC(C)C[C@H]1CNC(=S)N1C[C@H]1CCCN1C[C@H](Cc1ccccc1)N1C[C@H](Cc2ccc(O)cc2)N(CCc2ccccc2)C1=S	/	17.9	i	7.8	/
CC(=O)NC(Cc1ccccc1)C(=O)OCC(=O)c1ccc(Cl)cc1 (stereo not drawn)	5.1	-6.2	i	-10.8	0.0
CC(=NCc1cccc(Cl)c1)c1nc(-c2ccco2)oc1O	3.8	-3.2	+	-2.3	-0.5
Cc1nn(Cc2c(F)c(F)c(F)c(F)c2F)c(C)c1NC(=O)c1ccc(COc2ccccc2Cl)cc1	-0.2	-0.5	i	7.9	4.6
CCc1ccc(CN(C)C(=O)CCc2nnc(Cc3cccc(C)c3)o2)nc1	18.7	7.7	i	3.1	-1.4
CC(C)c1ccc(/C=N/NC(=O)c2c(Cl)cnn2C)cc1	1.6	1.6	i	-6.0	0.5
Cc1ccc(-n2ncc3c(=O)n(CC(=O)N4CCN(c5ccccc5)CC4)cnc32)cc1C	-2.0	-0.8	i	-1.1	1.7
O=C1c2cccc3c(N4CCCCC4)ccc(c23)C(=O)N1c1ccccc1O	10.8	-3.5	+	4.2	-1.8
CC1(C)Cc2c(c(N3CCOCC3)nc3sc4c(NCc5ccccc5)nnnc4c23)CS1	5.1	-0.2	i	76.4*	-1.4
CCOc1ccc(NC(=O)Nc2ccc3nsnc3c2)cc1	-3.6	-3.0	i	9.1	1.2
CN(C)c1nnnn1-c1ccc(Oc2ncc(C(F)(F)F)cc2Cl)cc1	-2.6	2.0	i	12.3	-1.2
CC12C(=O)N(Cc3ccccc3)C(=O)C1C1C=CC2C1 (stereo not drawn)	-3.8	-3.1	i	-9.8	3.8
COc1ccc2o/c(=N\O)c(C(=O)Nc3ccccc3OC)cc2c1	-13.9	63.5*	i	2.2	4.4
COc1ccc(CNC(=O)CS(=O)CC(=O)O)cc1OC (stereo not drawn)	-0.7	-8.2	i	-4.2	-0.1
O=C(c1ccccc1)c1cc2cc(Cl)ccc2[nH]1	2.1	-1.8	i	5.4	8.3*
Cc1sc2ncnc(SCC(=O)NC(=O)NCc3ccco3)c2c1C	1.2	-0.8	+	9.7	0.1
COc1ccc(C(=O)Nc2ccc(N3CCOCC3)cc2)cc1S(=O)(=O)N1CCOCC1	6.8	-2.3	i	-2.1	2.0
